# SENP8 block-1: blocks human SENP8 cleavage of Nedd8 substrate; Q96LD8; recombinant SENP8, Nedd8 substrate fluorescence; inhibition, % at 20 µM; 360,000 tested, 0.64% active; in the data active = inhibition mostly above about 40%, no sharp cut-off; inactive = mostly below about 27%
# Target sequence (Q96LD8 whole entry, looked up): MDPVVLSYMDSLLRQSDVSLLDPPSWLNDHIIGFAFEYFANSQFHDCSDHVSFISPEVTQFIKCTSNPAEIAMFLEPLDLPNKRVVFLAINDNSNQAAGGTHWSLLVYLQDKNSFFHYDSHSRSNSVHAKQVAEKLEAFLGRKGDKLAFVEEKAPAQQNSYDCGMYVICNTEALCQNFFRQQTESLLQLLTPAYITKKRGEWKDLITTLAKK
# SENP7 inh: inhibitors of human SENP7 protease; 330,000 tested, 1.5% active; recombinant SENP7, Z-RLRGG-aminoluciferin luminescence, 40 min; AID 434973; inhibition, % at 5 µM; Q9BQF6;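 active = inhibition above about 50% at the single test dose, limit read from the data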;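 also: plate controls were DMSO with enzyme for no effect and no enzyme buffer wells for full effect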
# Target sequence (Q9BQF6 706-1050 limits assumed): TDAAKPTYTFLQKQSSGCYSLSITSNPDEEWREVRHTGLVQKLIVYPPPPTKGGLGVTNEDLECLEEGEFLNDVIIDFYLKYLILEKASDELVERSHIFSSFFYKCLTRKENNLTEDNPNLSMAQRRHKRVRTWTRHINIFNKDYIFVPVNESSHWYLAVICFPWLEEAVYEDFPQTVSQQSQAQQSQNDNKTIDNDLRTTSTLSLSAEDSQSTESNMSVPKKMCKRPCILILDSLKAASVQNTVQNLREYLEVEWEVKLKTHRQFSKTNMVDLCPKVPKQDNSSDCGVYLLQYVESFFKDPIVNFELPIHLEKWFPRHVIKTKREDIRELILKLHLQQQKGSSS
# UBC13 polyUb: inhibitors of human UBC13 polyubiquitin chain formation; P61088; TR-FRET; inhibition, % at 20 µM; 330,000 tested, 0.47% active; AID 485273; in the data active = inhibition above about 45%, passing the limit was not always enough
# SENP6 block: SENP6 protease inhibition. Q9GZR1. Recombinant SENP6 catalytic domain, aminoluciferin luminescence. inhibition, % at 10 µM. 330,000 tested, 1.8% active;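 active = inhibition above about 50% at the single tested dose, limit read from the data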;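 also: plate controls were DMSO wells with enzyme for no effect and DMSO wells lacking enzyme for full effect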
# SENP8 block-2: SENP8 protease inhibition | purified SENP8, Z-RLRGG-aminoluciferin cleavage, luminescence | Q96LD8 | inhibition, % at 10 µM | 330,000 tested, 1.2% active; in the data active = inhibition above about 50%
# Apaf-1 inh: blocks human Apaf-1 apoptosome activity. reconstituted apoptosome caspase-3 activity, DEVD-Rh110 fluorescence. inhibition, % at 20 µM. 330,000 tested, 0.71% active. AID 489030; active = inhibition of at least 40% at 20 µM;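 also: plate controls were DMSO wells for no effect and DEVD-CHO caspase inhibitor wells for full effect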
#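 Material: reconstituted apoptosome with Apaf-1, cytochrome c, caspase-9, procaspase-3, dATP; medium: pH 7.5 Hepes buffer with CHAPS, BSA, DTT; also added: cytochrome c and DEVD-Rh110 substrate; timing: 30 min plus 50 min, RT; signal: Rh110 fluorescence intensity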
# SENP8 conf: confirmation of human SENP8 protease inhibitors; inhibition, % at 12.5 µM; shares compounds with SENP7 inh; Recombinant SENP8, Z-RLRGG-aminoluciferin luminescence, 60 min; 6,200 tested, 40% active;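 active = mean inhibition across replicates above about 50%, limit read from the data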
# SENP6 conf: confirmation of human SENP6 protease inhibitors | shares compounds with SENP7 inh | recombinant SENP6, Z-RLRGG-aminoluciferin luminescence | inhibition, % at 12.5 µM | 6,200 tested, 58% active | AID 488915
# SENP7 conf: confirmation of human SENP7 protease inhibitors. shares compounds with SENP7 inh. recombinant SENP7, Z-RLRGG-aminoluciferin luminescence, 40 min. inhibition, % at 12.5 µM. 6,200 tested, 69% active. AID 488917
# Casp3 SENP sel: caspase-3 inhibition (SENP selectivity assay) | shares compounds with SENP7 inh | purified caspase-3, Z-DEVD-aminoluciferin luminescence, 60 min | inhibition, % at 12.5 µM | 6,200 tested, 60% active;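 active = mean inhibition above about 50%, limit read from the data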;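 also: plate controls were enzyme with DMSO for no effect and wells without caspase-3 for full effect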
# SENP luc ctr: interferes with luciferase luminescence in SENP counter-screen. shares compounds with SENP7 inh. Pre-incubated SENP8/Z-RLRGG-aminoluciferin, luciferase luminescence interference. inhibition, % at 12.5 µM. 6,200 tested, 39% active;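 active = mean inhibition above about 50% when retested at one dose, limit read from the data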;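 also: plate controls were DMSO wells with completed reaction for no effect and substrate without enzyme for full effect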
# The depositor's hits bear a star; i = inactive; nt = no result given. Most compounds without a hit are left out; they make up all but 3.1% or so of the library.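 The calls were made as follows, unless noted: active = mean inhibition above about 50% in the one-dose retest (limit read from the data); inactive = the rest.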
SMILES,SENP8 block-1,SENP7 inh,UBC13 polyUb,SENP6 block,SENP8 block-2,Apaf-1 inh,SENP8 conf,SENP6 conf,SENP7 conf,Casp3 SENP sel,SENP luc ctr
CN(C)c1ccc(/C=N/NC(=O)c2nonc2N)cc1[N+](=O)[O-],29,55*,-86,45,21,6,27,27,76*,75*,59*
C=C(C)Cn1c(N2CCC(Cc3ccccc3)CC2)nc2c1c(=O)[nH]c(=O)n2C,19,4,6,98*,81*,33,23,21,1,6,0
O=C(N/N=C/c1ccc(-c2ccccc2C(=O)O)o1)c1cccs1,-307,19,-7,51*,21,4,41,32,64*,73*,20
CCOc1ccc2c(c1)c1nc3ccccc3nc1n2C,-56,nt,nt,nt,nt,nt,nt,nt,nt,nt,nt
CCC(C)CN1C(=O)CN(S(C)(=O)=O)CC1(C)C(=O)Nc1c(C)cccc1C (stereo not drawn),9,nt,nt,nt,nt,nt,nt,nt,nt,nt,nt
O=C(CNc1ccccc1)N/N=C/c1ccc2c(c1)OCO2,10,-12,-20,-7,-7,-7,nt,nt,nt,nt,nt
CCC(c1nnnn1-c1ccc2c(c1)OCCO2)N1CCN(c2ccccn2)CC1 (stereo not drawn),7,nt,nt,nt,nt,nt,nt,nt,nt,nt,nt
CCNC(=O)C1CCCN(C(=O)c2cccc(OC(F)(F)F)c2)CC1 (stereo not drawn),19,nt,nt,nt,nt,nt,nt,nt,nt,nt,nt
Brc1ccc(-c2noc(-c3ccccn3)n2)o1,23,91*,3,85*,86*,1,40,86*,99*,93*,39
Clc1cnc(N/N=C/c2ccco2)c(Cl)c1,-70,-1,-27,81*,61*,2,15,19,30,84*,20
O=C(CSc1ncc(-c2ccc(F)cc2)n1Cc1ccco1)Nc1nccs1,8,-6,-4,-3,-2,35,nt,nt,nt,nt,nt
COCCN(Cc1ccc(C)cc1)C(=O)[C@H]1O[C@@H](n2cnc3c(N)ncnc32)[C@H](O)[C@@H]1O,20,nt,nt,nt,nt,nt,nt,nt,nt,nt,nt
O=C(Nc1ccc(F)c(Cl)c1)c1ccc2c(c1)OCO2,5,76*,-8,88*,81*,1,5,90*,100*,84*,33
Cc1csc(NC(=O)c2ccc(Br)s2)n1,-19,26,3,55*,30,1,46,43,77*,48,26
CSc1cccc(NC(=O)/C=C/c2ccc(Cl)cc2)c1,9,59*,-17,66*,38,16,54*,59*,84*,33,51*
CCN1CCN(S(=O)(=O)c2ccc(Cl)c(C(=O)N(C)Cc3ccccc3)c2)CC1,9,1,-1,3,6,-7,nt,nt,nt,nt,nt
O=C(Nc1ccccc1F)c1ccc2snnc2c1,2,46,-2,51*,21,8,28,28,65*,72*,7
CC(C)(C)NC(=O)COc1ccc(-c2ccccc2)cc1,14,32,-10,51*,-1,14,36,28,62*,31,21
COc1cccc(CSc2nc3ccccc3[nH]2)c1,5,81*,1,64*,77*,-8,0,79*,95*,80*,82*
COc1ccc(OCCNC(=O)c2ccc3nc(C)c(N(C)Cc4ccc(NC(C)=O)cc4)n3c2)cc1,7,nt,nt,nt,nt,nt,nt,nt,nt,nt,nt
Cc1nc(NC(=O)c2ccc(Br)o2)sc1C,-38,81*,-1,86*,63*,-6,73*,78*,95*,89*,33
CC1(C(=O)NCc2ccccc2)CSCC(=O)N1Cc1cccc(C(F)(F)F)c1 (stereo not drawn),9,nt,nt,nt,nt,nt,nt,nt,nt,nt,nt
CCOc1ccc2nc(NC(=O)COC)sc2c1,-9,28,-3,-26,1,2,nt,nt,nt,nt,nt
Cc1ccc(-c2nc3ccccc3c(=O)o2)cc1,-16,45,-1,54*,7,3,39,32,47,22,33
O=C(NC1CCCCC1)c1n[nH]c2c1CCCCC2,12,90*,2,89*,84*,19,86*,86*,97*,94*,73*
SMILES,SENP8 block-1,SENP7 inh,UBC13 polyUb,SENP6 block,SENP8 block-2,Apaf-1 inh,SENP8 conf,SENP6 conf,SENP7 conf,Casp3 SENP sel,SENP luc ctr
Cc1cc(NC(=O)c2ccc3sc([C@@H]4O[C@H](CO)[C@H](O)[C@H](O)[C@H]4O)nc3c2)n(C)n1,19,nt,nt,nt,nt,nt,nt,nt,nt,nt,nt
Cc1nc2ccc(-c3nc4ccccc4o3)cc2[nH]1,-361,62*,4,8,28,11,63*,59*,84*,60*,64*
Cc1occc1C(=O)Nc1ccc2c(c1)OCCO2,8,84*,-7,89*,73*,-15,11,78*,95*,90*,76*
OCCN1CCN(c2ncnc3c2ncn3[C@H]2CN(Cc3ccc(Cl)cc3)C[C@@H](CO)O2)CC1,10,nt,nt,nt,nt,nt,nt,nt,nt,nt,nt
O=C1/C(=C/c2ccc(O)cc2)SC(=S)N1CC1CCCO1 (stereo not drawn),28,8,-80,44,8,9,nt,nt,nt,nt,nt
O=C(C[C@H]1CC[C@@H]2[C@H](COC[C@@H](O)CN2Cc2cccc(F)c2)O1)NCC1CCCCC1,16,nt,nt,nt,nt,nt,nt,nt,nt,nt,nt
O=C(Nc1ccc2c(c1)OCCO2)Nc1ccc2c(c1)OCO2,4,72*,-6,71*,53*,5,65*,64*,86*,72*,9
CS(=O)(=O)Nc1ccc(C(=O)Nc2ccc3ccccc3c2)cc1,1,58*,1,37,-1,-5,4,1,65*,48,25
Cc1cccc(C(=O)Nc2cccc3cccnc23)c1,14,21,-1,45,1,0,nt,nt,nt,nt,nt
COc1ccc(-c2cccc(NC(=O)c3ccco3)c2)nn1,-3,6,-2,-2,1,1,nt,nt,nt,nt,nt
c1ccc(-c2nc3c(ccc4ccccc43)[nH]2)nc1,-374,76*,-15,73*,67*,11,83*,79*,95*,76*,82*
O=c1c2c3c(sc2nc2n1CCCCC2)CCCC3,4,33,20,62*,21,7,22,45,57*,56*,16

# From PubChem
